ChEMBL document CHEMBL1158335, “Synthesis and evaluation of some new benzimidazole derivatives as potential antimicrobial agents” (2009)
Values after ≈ are worked out from the molar mass of the structure shown. Active and inactive are the calls of the source. The rule behind the calls is not given here.

Key:
[1] = system: Bacillus subtilis; assay: Antibacterial activity against Bacillus subtilis MTCC 121 at 200 ug/ml after 24 hrs; format: functional, organism-based
How it was run: (§1)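 Organisms grown overnight at 37 °C in buffered glucose broth. A loopful (5 mm diameter) was added to buffered glucose broth containing the test compound and incubated at 37 °C for 24 h. Growth was scored against the untreated control as total inhibition, poor, medium or confluent growth.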

[2] = system: Bacillus subtilis; assay: Antibacterial activity against Bacillus subtilis MTCC 121 at 500 ug/ml after 24 hrs; format: functional, organism-based; how it was run: as §1
[3] = system: Bacillus subtilis; assay: Antibacterial activity against Bacillus subtilis MTCC 121 after 24 hrs; format: functional
[4] = system: Escherichia coli; assay: Antibacterial activity against Escherichia coli ATCC 25922 at 1 ug/ml after 24 hrs; format: functional, organism-based; how it was run: as §1
[5] = system: Escherichia coli; assay: Antibacterial activity against Escherichia coli ATCC 25922 at 100 ug/ml after 24 hrs; format: functional, organism-based; how it was run: as §1
[6] = system: Escherichia coli; assay: Antibacterial activity against Escherichia coli ATCC 25922 at 200 ug/ml after 24 hrs; format: functional, organism-based; how it was run: as §1
[7] = system: Escherichia coli; assay: Antibacterial activity against Escherichia coli ATCC 25922 at 500 ug/ml after 24 hrs; format: functional, organism-based; how it was run: as §1
[8] = system: Escherichia coli; assay: Antibacterial activity against Escherichia coli ATCC 25922 after 24 hrs; format: functional
[9] = system: Candida albicans; assay: Antifungal activity against Candida albicans MTCC 1637 at 30 ug/ml by cup-plate agar diffusion method; format: functional; details: for zone of inhibition at 30 µg/mL: read-out: DIZ
How it was run: (§2)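 Cup-plate agar diffusion assay against the fungal strains, with amphotericin B as the reference standard.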

[10] = system: Aspergillus flavus; assay: Antifungal activity against Aspergillus flavus AIIMS isolate at 30 ug/ml by cup-plate agar diffusion method; format: functional; details: for zone of inhibition at 30 µg/mL: read-out: DIZ; how it was run: as §2
[11] = system: Aspergillus niger; assay: Antifungal activity against Aspergillus niger AIIMS isolate at 30 ug/ml by cup-plate agar diffusion method; format: functional; details: for zone of inhibition at 30 µg/mL: read-out: DIZ; how it was run: as §2
[12] = system: Bacillus subtilis; assay: Antibacterial activity against Bacillus subtilis MTCC 121 at 1 ug/ml after 24 hrs; format: functional, organism-based; how it was run: as §1
[13] = system: Bacillus subtilis; assay: Antibacterial activity against Bacillus subtilis MTCC 121 at 10 ug/ml after 24 hrs; format: functional, organism-based; how it was run: as §1
[14] = system: Bacillus subtilis; assay: Antibacterial activity against Bacillus subtilis MTCC 121 at 100 ug/ml after 24 hrs; format: functional, organism-based; how it was run: as §1
[15] = system: Escherichia coli; assay: Antibacterial activity against Escherichia coli ATCC 25922 at 10 ug/ml after 24 hrs; format: functional, organism-based; how it was run: as §1

MIC ([3]; MTCC 121, 24 h) [µg/mL] | MIC ([8]; ATCC 25922, 24 h) [µg/mL] | Compound | inhibition [1] | inhibition [2] | inhibition [4] | inhibition [5] | inhibition [6] | inhibition [7] | zone of inhibition at 30 µg/mL [9] [mm] | zone of inhibition at 30 µg/mL [10] [mm] | zone of inhibition at 30 µg/mL [11] [mm] | inhibition [12] | inhibition [13] | inhibition [14] | inhibition [15] | other results
200 (≈ 576 µM) | 100 (≈ 288 µM) | Cc1ccccc1/C=N/c1nnc(Cn2c(C)nc3ccccc32)s1 | Active | Active | inactive | Active | Active | Active | 10 | < 10 | 10 | inactive | inactive | – | – | –
100 (≈ 235 µM) | 200 (≈ 470 µM) | Cc1nc2ccccc2n1Cc1nnc(N2C(=O)C(Cl)C2c2ccccc2O)s1 (configuration not stated) | Active | Active | inactive | – | Active | Active | 10 | 10 | 16 | – | – | Active | – | –
100 (≈ 286 µM) | 200 (≈ 572 µM) | Cc1nc2ccccc2n1Cc1nnc(/N=C/c2ccccc2O)s1 | Active | Active | inactive | – | Active | Active | – | – | – | inactive | – | Active | inactive | diameter of the inhibition zone (DIZ) [9]: inactive; diameter of the inhibition zone (DIZ) [10]: inactive; diameter of the inhibition zone (DIZ) [11]: inactive
200 (≈ 450 µM) | 100 (≈ 225 µM) | Cc1nc2ccccc2n1Cc1nnc(N2C(=O)C(Cl)C2c2ccccc2Cl)s1 (configuration not stated) | Active | Active | inactive | Active | Active | Active | – | – | – | inactive | inactive | – | – | diameter of the inhibition zone (DIZ) [9]: inactive; diameter of the inhibition zone (DIZ) [10]: inactive; diameter of the inhibition zone (DIZ) [11]: inactive
– | – | COc1ccccc1/C=N/c1nnc(Cn2c(C)nc3ccccc32)s1 | inactive | – | inactive | inactive | inactive | inactive | 10 | 16 | 16 | inactive | inactive | inactive | inactive | Activity [2]: inactive; MIC [3]: inactive; MIC [8]: inactive
200 (≈ 455 µM) | 200 (≈ 455 µM) | COc1ccc(C2C(Cl)C(=O)N2c2nnc(Cn3c(C)nc4ccccc43)s2)cc1 (configuration not stated) | Active | Active | inactive | – | Active | Active | 10 | < 10 | < 10 | inactive | – | – | – | –
100 (≈ 300 µM) | 200 (≈ 600 µM) | Cc1nc2ccccc2n1Cc1nnc(/N=C/c2ccccc2)s1 | Active | Active | inactive | – | Active | Active | 16 | 22 | 22 | inactive | – | Active | – | –
200 (≈ 572 µM) | 200 (≈ 572 µM) | Cc1nc2ccccc2n1Cc1nnc(/N=C/c2ccc(O)cc2)s1 | Active | Active | inactive | – | Active | Active | 16 | 16 | 16 | inactive | – | – | – | –
500 (≈ 1210 µM) | 500 (≈ 1210 µM) | Cc1nc2ccccc2n1Cc1nnc(/N=C/c2ccc(Br)cc2)s1 | – | Active | inactive | – | – | Active | – | – | – | inactive | inactive | – | inactive | diameter of the inhibition zone (DIZ) [9]: inactive; diameter of the inhibition zone (DIZ) [10]: inactive; diameter of the inhibition zone (DIZ) [11]: inactive
100 (≈ 287 µM) | 200 (≈ 574 µM) | Cc1nc2ccccc2n1Cc1nnc(/N=C/c2ccc(N)cc2)s1 | Active | Active | inactive | – | Active | Active | 16 | 10 | 22 | inactive | – | Active | – | –
100 (≈ 275 µM) | 200 (≈ 550 µM) | COc1ccc(/C=N/c2nnc(Cn3c(C)nc4ccccc43)s2)cc1 | Active | Active | inactive | – | Active | Active | 10 | 16 | 16 | inactive | – | Active | inactive | –
10 (≈ 28.6 µM) | 10 (≈ 28.6 µM) | CC1(C)S[C@@H]2[C@H](NC(=O)[C@H](N)c3ccccc3)C(=O)N2[C@H]1C(=O)O [AMPICILLIN] | Active | Active | – | Active | Active | Active | – | – | – | – | Active | Active | Active | –
200 (≈ 488 µM) | 500 (≈ 1220 µM) | Cc1nc2ccccc2n1Cc1nnc(N2C(=O)C(Cl)C2c2ccccc2)s1 (configuration not stated) | Active | Active | inactive | – | – | Active | 16 | 16 | 10 | inactive | inactive | – | inactive | –
100 (≈ 235 µM) | 200 (≈ 471 µM) | Cc1nc2ccccc2n1Cc1nnc(N2C(=O)C(Cl)C2c2ccc(N)cc2)s1 (configuration not stated) | Active | Active | inactive | – | Active | Active | 16 | 10 | 10 | – | – | Active | – | –
100 (≈ 272 µM) | 100 (≈ 272 µM) | Cc1nc2ccccc2n1Cc1nnc(/N=C/c2ccccc2Cl)s1 | Active | Active | inactive | Active | Active | Active | – | – | – | inactive | – | Active | – | diameter of the inhibition zone (DIZ) [9]: inactive; diameter of the inhibition zone (DIZ) [10]: inactive; diameter of the inhibition zone (DIZ) [11]: inactive
100 (≈ 236 µM) | 100 (≈ 236 µM) | Cc1ccccc1C1C(Cl)C(=O)N1c1nnc(Cn2c(C)nc3ccccc32)s1 (configuration not stated) | Active | Active | inactive | Active | Active | Active | 10 | < 10 | 16 | inactive | – | Active | – | –
200 (≈ 470 µM) | 500 (≈ 1170 µM) | Cc1nc2ccccc2n1Cc1nnc(N2C(=O)C(Cl)C2c2cccc(O)c2)s1 (configuration not stated) | Active | Active | inactive | – | – | Active | – | – | – | inactive | – | – | – | diameter of the inhibition zone (DIZ) [9]: inactive; diameter of the inhibition zone (DIZ) [10]: inactive; diameter of the inhibition zone (DIZ) [11]: inactive
– | – | C[C@@H]1[C@H](O)[C@@H](C)/C=C/C=C/C=C/C=C/C=C/C=C/C=C/[C@H](O[C@@H]2O[C@H](C)[C@@H](O)[C@H](N)[C@@H]2O)C[C@@H]2O[C@](O)(C[C@@H](O)C[C@@H](O)[C@H](O)CC[C@@H](O)C[C@@H](O)CC(=O)O[C@H]1C)C[C@H](O)[C@H]2C(=O)O [AMPHOTERICIN B] | – | – | – | – | – | – | 22 | 22 | 22 | – | – | – | – | –
500 (≈ 1180 µM) | 500 (≈ 1180 µM) | Cc1ccc(C2C(Cl)C(=O)N2c2nnc(Cn3c(C)nc4ccccc43)s2)cc1 (configuration not stated) | – | Active | inactive | – | – | Active | < 10 | 16 | 10 | inactive | inactive | – | – | –
200 (≈ 470 µM) | 500 (≈ 1170 µM) | Cc1nc2ccccc2n1Cc1nnc(N2C(=O)C(Cl)C2c2ccc(O)cc2)s1 (configuration not stated) | Active | Active | inactive | – | – | Active | 16 | 16 | 16 | – | – | – | inactive | –
